The term IC50 denotes the concentration that inhibits the measured activity by half.

Activity calls are given as the source filed them. No cut-off for these calls is given here.

The text below walks through data of ChEMBL document CHEMBL6134796, “Development and Evaluation of Indole-Based Phospholipase D Inhibitors for Lung Cancer Immunotherapy” (J Med Chem, 2025).

The test system of assay [1] is Lewis lung carcinoma cell line. Briefly: Antitumor activity against mouse Lewis lung carcinoma cell line allografted in male C57BL/6 mouse model assessed as recovery of spleen weight at 10 mg/kg, po measured every other day for 3 weeks. The assay is classed as functional, organism-based. The method in brief: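 Syngeneic model: 6-week-old male C57BL/6 mice given 3 × 10^5 LLC cells in 50 μL PBS subcutaneously in the flank. At day 7, mice were randomized to vehicle PO daily or 10 mg/kg PO every other day for 3 weeks. Caliper volume was taken every 2 days as ([…])/2, with tumor weight at end. Spleen size and weight were recorded. Ki67 and cleaved caspase-3 were scored by IHC (DAB, hematoxylin).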

A further assay has as its system Mus musculus. Briefly: In vivo inhibition of KRAS activation in male C57BL/6 mouse allografted with mouse Lewis lung carcinoma cell line assessed as decrease in Akt phosphorylation at 10 mg/kg, po. The class given is functional, organism-based.
Assay [2] has as its system Lewis lung carcinoma cell line. Briefly: Antitumor activity against mouse Lewis lung carcinoma cell line allografted in […] male C57BL/6 mouse model assessed as increase in cell apoptosis at 10 mg/kg, po measured every other day for 3 weeks. The assay is classed as functional, organism-based.
Assay [3] relates to A549. Briefly: Inhibition of PLD1 F789A mutant (unknown origin) overexpressed in human A549 cells. The class given is cell-based. The essentials: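 A549 cells transfected with wild-type PLD1, PLD1 mutants (L425A, F614A, F789A) or PLD2, then compound-treated. PLD activity measured as [3H]phosphatidylbutanol formed in the presence of 1-butanol after [3H]myristic acid labeling, expressed as % of total lipid cpm. At least three independent experiments.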

Assay [4] addresses T1, Phospholipase D1 (Mus musculus) (UniProt Q9Z280).
T1 sequence (whole entry): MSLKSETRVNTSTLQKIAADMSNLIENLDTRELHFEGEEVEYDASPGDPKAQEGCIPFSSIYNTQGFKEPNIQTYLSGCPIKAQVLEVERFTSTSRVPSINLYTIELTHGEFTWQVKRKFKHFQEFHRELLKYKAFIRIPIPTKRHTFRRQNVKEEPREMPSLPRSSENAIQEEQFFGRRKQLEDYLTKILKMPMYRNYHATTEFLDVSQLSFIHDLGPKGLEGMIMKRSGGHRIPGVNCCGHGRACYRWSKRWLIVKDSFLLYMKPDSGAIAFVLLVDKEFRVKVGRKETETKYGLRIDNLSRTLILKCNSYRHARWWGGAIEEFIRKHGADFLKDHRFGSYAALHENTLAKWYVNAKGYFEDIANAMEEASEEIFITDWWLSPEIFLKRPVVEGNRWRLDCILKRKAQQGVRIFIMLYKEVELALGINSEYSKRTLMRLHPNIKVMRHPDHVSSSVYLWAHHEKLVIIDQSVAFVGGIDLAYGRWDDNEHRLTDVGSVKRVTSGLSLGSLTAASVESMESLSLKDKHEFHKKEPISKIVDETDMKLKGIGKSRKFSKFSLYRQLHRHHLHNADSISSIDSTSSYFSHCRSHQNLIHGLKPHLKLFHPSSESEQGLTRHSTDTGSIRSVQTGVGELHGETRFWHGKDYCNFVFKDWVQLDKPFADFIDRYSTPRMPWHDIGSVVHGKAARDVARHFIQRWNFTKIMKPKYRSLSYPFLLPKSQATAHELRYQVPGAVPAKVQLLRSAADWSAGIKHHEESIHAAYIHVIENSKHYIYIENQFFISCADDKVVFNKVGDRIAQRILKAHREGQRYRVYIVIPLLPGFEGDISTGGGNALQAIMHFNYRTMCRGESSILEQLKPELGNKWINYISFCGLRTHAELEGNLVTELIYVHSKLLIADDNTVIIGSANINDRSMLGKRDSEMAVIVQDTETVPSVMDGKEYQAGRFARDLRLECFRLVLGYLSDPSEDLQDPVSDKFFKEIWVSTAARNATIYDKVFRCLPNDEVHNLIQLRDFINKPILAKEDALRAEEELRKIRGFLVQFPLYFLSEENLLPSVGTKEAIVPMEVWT
Nature of the assay: In vivo inhibition of PLD1 in male C57BL/6 mouse allografted with mouse Lewis lung carcinoma cell line assessed as increase in CD80+ pro-inflammatory M1 macrophage population at 10 mg/kg, po by immunofluorescence analysis. The class given is functional, organism-based. The method in brief: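 Same LLC syngeneic C57BL/6 model, 10 mg/kg PO every other day for 3 weeks. Tumor tissues were stained by immunofluorescence for CD80+ and CD163+ cells, CD8+ T cells, and CD4+/IL-17+ and Treg populations. Nuclei were counterstained with 1 μM Hoechst 33342 and imaged by confocal microscopy.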

In assay [5] the test system is A549. Nature of the assay: Induction of apoptosis in human A549 cells assessed as increase in cleaved PARP activity measured up to 48 hrs in presence of gemcitabine by flow cytometry analysis. The class given is functional, cell-based. The essentials: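 A549 cells given compound, gemcitabine, or both. Apoptosis assessed by PI staining, annexin V flow cytometry, cleaved PARP immunoblot, and caspase-3 activity. For caspase-3: drugs at 10 μM for 48 h, then 1 μM NucView 488 substrate for 30 min, with 1 μM Hoechst 33342, read by plate fluorescence.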
In general terms: In flow cytometry, cells or beads pass a laser one at a time.

The test system of the next assay is HCC44. Nature of the assay: Cytotoxicity against human HCC44 cells assessed as inhibition of cell growth incubated for 48 hrs by WST-1 assay. The assay is classed as functional, cell-based. Particulars: HCC44, 48 h. The essentials: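 WST-1 viability assay. Cells seeded at 5 × 10^3 per well and incubated 24 h at 37 °C, then exposed to drug for 48 h. Absorbance read at 450 nm, in triplicate. IC50 taken as the concentration giving 50% growth inhibition versus control.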

On to `O=C(CCc1c[nH]c2ccccc12)Nc1cc(C(F)(F)F)cc(C(F)(F)F)c1`, for which the result (in assay [1]; in assay [2]; with A549 [5]) was Active. Also, the inhibition entry (in the assay with Mus musculus; in assay [4]) was “Active” throughout. In addition, the inhibition result in the assay on A549 [3] was “inactive”. Moreover, in the assay with HCC44, the IC50 worked out at 22.3 µM.
